Results taken from ChEMBL document CHEMBL4842395, “Design and Synthesis of Oleanolic Acid Trimers to Enhance Inhibition of Influenza Virus Entry” (ACS Med Chem Lett, 2021).
The source made the active and inactive calls. The rule behind the calls is not given here. Numbered stars: 1 amine (or outer) side, 2 acyl side, 3 side chain; on linkers, the order of the positions; unused ones are H or OH. Bridge positions count the residues as written; N and C are the ends. Square brackets hold non-standard residues; d marks the D form. Peptide text beside a SMILES is read from it. I, II: the chains in the order shown. X1 = O=C(O)C1(OCCCCC(=O)[*:2])C[C@H](O)[C@@H](N[*:1])[C@H]([C@H](O)[C@H](O)CO)O1; X2 = O=C(NCCCCCCN[*:1])c1cc(C(=O)NCCCCCCN[*:2])cc(C(=O)NCCCCCCN[*:3])c1

Columns and labels:
[1] = molecular target: Hemagglutinin (Influenza A virus, UniProt B4URE7); test: Inhibition of CM5 chip immobilized Influenza A virus (A/Viet Nam/1203/2004(H5N1)) HA by SPR method
Sequence of Hemagglutinin (B4URE7 whole entry): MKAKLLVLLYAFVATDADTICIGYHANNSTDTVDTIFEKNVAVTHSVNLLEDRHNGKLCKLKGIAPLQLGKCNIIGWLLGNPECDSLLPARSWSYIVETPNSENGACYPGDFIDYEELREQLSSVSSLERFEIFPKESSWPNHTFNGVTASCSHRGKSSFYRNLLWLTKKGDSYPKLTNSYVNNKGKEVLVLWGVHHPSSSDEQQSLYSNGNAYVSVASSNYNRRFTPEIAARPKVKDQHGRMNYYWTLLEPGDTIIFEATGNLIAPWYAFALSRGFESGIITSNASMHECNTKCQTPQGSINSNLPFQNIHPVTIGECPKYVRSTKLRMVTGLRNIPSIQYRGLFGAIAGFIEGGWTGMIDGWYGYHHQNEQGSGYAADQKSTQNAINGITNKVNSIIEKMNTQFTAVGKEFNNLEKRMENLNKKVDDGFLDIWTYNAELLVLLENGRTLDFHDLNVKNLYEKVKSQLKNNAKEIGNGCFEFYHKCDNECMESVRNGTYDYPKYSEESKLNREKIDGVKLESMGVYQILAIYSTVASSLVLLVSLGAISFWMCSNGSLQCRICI

[2] = Selectivity ratio of CC50 for MDCK cells to IC50 for Influenza A virus A/WSN/33(H1N1) infected in MDCK cells; format: toxicity, cell-based; settings: dog, read-out: Ratio CC50/IC50
In short: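 Selectivity index calculated as CC50 (uninfected MDCK cells, CellTiter-Glo) divided by IC50 (inhibition of A/WSN/33 H1N1-induced CPE in MDCK cells).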

[3] = tested on: Influenza A virus; test: Antiviral activity against Influenza A virus (A/WSN/1933(H1N1)) infected in MDCK cells assessed as s reduction in virus-induced cytopathic effect after 40 hrs incubation by CellTiter-Glo assay; format: functional, organism-based
In short: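 CPE-based dose–response in MDCK cells infected with A/WSN/33 (H1N1), using the CellTiter-Glo viability read-out. Medium with 1% DMSO was the negative control and oseltamivir phosphate the positive control. IC50 is the concentration giving 50% inhibition of virus-induced CPE. Means of duplicate samples from three independent experiments.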

[4] = molecular target: Hemagglutinin (Influenza A virus (A/Puerto Rico/8/1934(H1N1)), UniProt P03452); test: Binding affinity to CM5 chip immobilized Influenza A virus (A/Michigan/45/2015) (H1N1)) hemagglutin assessed as dissociation constant by surface plasmon resonance assay
Sequence of Hemagglutinin (Influenza A virus (A/Puerto Rico/8/1934(H1N1)), UniProt P03452) (P03452 whole entry): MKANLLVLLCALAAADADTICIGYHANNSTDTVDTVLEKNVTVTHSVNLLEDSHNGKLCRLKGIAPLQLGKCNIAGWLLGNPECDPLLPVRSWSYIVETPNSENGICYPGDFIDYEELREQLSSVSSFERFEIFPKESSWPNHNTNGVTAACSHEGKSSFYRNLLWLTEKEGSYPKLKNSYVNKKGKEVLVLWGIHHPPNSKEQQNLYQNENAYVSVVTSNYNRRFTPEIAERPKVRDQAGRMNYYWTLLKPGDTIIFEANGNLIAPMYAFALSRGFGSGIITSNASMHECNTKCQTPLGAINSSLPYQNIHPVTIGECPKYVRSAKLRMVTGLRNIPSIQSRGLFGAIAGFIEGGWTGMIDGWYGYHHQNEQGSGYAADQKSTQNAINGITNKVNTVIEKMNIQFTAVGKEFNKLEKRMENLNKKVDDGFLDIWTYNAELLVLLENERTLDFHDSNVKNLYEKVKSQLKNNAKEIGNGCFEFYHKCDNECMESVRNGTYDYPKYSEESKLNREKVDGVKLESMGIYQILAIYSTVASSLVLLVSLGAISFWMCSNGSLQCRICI

[5] = tested on: Influenza A virus; test: Antiviral activity against Influenza A virus (A/WSN/1933(H1N1)) infected in MDCK cells assessed as suppression of M2 protein expression at early stage of infection measured after 2 hrs post infection by Western blot analysis; format: functional
In short: (§1)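 Time-of-addition study in MDCK cells infected with A/WSN/33 (H1N1). Compound was present during one of five windows: 0–10, 0–2, 2–5, 5–8 or 8–10 h, corresponding to entry (0–2 h), replication/translation (2–8 h) and release (8–10 h). M2 and NP protein levels were compared with a DMSO control.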

[6] = tested on: Influenza B virus; test: Antiviral activity against Influenza B virus (B/Sichuan/531/2018(Victoria)) infected in cells assessed as reduction in infected cells; format: functional, organism-based
[7] = tested on: Influenza A virus; test: Antiviral activity against Influenza A virus (A/WSN/1933(H1N1)) infected in MDCK cells assessed as inhibition of virus-induced cytopathic effect at 100 uM measured after 40 hrs incubation by inverted microscpic imaging analysis; format: functional
In short: (§2)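 MDCK cells infected with influenza A/WSN/33 (H1N1), with compounds at 100 μM. Viral CPE judged by direct microscopic observation. DMSO served as the negative control and oseltamivir phosphate as the positive control. Triplicate experiments, with standard deviations.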

[8] = Cytotoxicity against MDCK cells assessed as reduction in cell viability by CellTiter-Glo assay; format: cell-based, Canis lupus familiaris; settings: dog
In short: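 Viability of normal, uninfected MDCK cells measured by CellTiter-Glo. Medium containing 1% DMSO was the negative control. CC50 is the concentration that reduces viability by 50%.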

[9] = Selectivity index, ratio of CC50 for MDCK cells to IC50 for antiviral activity against Influenza A virus (B/Sichuan/531/2018(Victoria)); format: toxicity; settings: dog, read-out: Ratio CC50/IC50
[10] = tested on: Influenza A virus; test: Antiviral activity against Influenza A virus (A/Hong Kong/4801/2014 (H3N2)) infected in cells assessed as reduction in infected cells; format: functional, organism-based
[11] = Selectivity index, ratio of CC50 for MDCK cells to IC50 for antiviral activity against Influenza A virus (A/Hong Kong/4801/2014 (H3N2)); format: toxicity; settings: dog, read-out: Ratio CC50/IC50
[12] = tested on: Influenza A virus; test: Antiviral activity against Influenza A virus (A/WSN/1933(H1N1)) infected in MDCK cells assessed as suppression of NP protein expression measured after 2 hrs post infection by Western blot analysis; format: functional; in short: as §1
[13] = tested on: Influenza A virus; test: Antiviral activity against Influenza A virus (A/WSN/1933(H1N1)) infected in MDCK cells assessed as reduction in virus-induced cytopathic effect at 100 uM measured after 40 hrs incubation by inverted microscpic imaging analysis; format: functional, organism-based; in short: as §2
[14] = molecular target: Hemagglutinin (Influenza A virus (A/Puerto Rico/8/1934(H1N1))) (UniProt P03452); test: Inhibition of hemagglutinin in compound-pretreated Influenza A virus (A/WSN/1933(H1N1)) infected in chicken RBC assessed as reduction in virus-induced agglutination measured after 25 mins; format: cell-based; settings: Erythrocyte
Sequence of Hemagglutinin (Influenza A virus (A/Puerto Rico/8/1934(H1N1))) (P03452 whole entry): as above
In short: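 Hemagglutination inhibition: virus pretreated with compound, then chicken erythrocytes added and incubated a further 25 min at room temperature. Anti-HA antibody served as the positive control.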

Compound	Kd [1] [nM]	selectivity ratio [2]	IC50 [3] [nM]	Kd [4] [nM]	inhibition (INH) [5] [%]	IC50 [6] [nM]	inhibition at 100 µM [7] [%]	CC50 [8] [nM]	selectivity ratio [9]	IC50 [10] [nM]	selectivity ratio [11]	inhibition (INH) [12] [%]	Activity [13]	inhibition [14]
CC(=O)N[C@H]1[C@H]([C@H](O)[C@H](O)CO)OC(OCCCCC(=O)NCC(=O)N[C@@H](CO)C(=O)NCC(=O)N[C@@H](CO)C(=O)N[C@@H](C)C(=O)N[C@@H](CO)C(=O)NCC(=O)N[C@@H](CO)C(=O)NCC(=O)NCCCCCCNC(=O)c2cc(C(=O)NCCCCCCNC(=O)CNC(=O)[C@H](CO)NC(=O)CNC(=O)[C@H](CO)NC(=O)[C@H](C)NC(=O)[C@H](CO)NC(=O)CNC(=O)[C@H](CO)NC(=O)CNC(=O)CCCCOC3(C(=O)O)C[C@H](O)[C@@H](NC(C)=O)[C@H]([C@H](O)[C@H](O)CO)O3)cc(C(=O)NCCCCCCNC(=O)CNC(=O)[C@H](CO)NC(=O)CNC(=O)[C@H](CO)NC(=O)[C@H](C)NC(=O)[C@H](CO)NC(=O)CNC(=O)[C@H](CO)NC(=O)CNC(=O)CCCCOC3(C(=O)O)C[C@H](O)[C@@H](NC(C)=O)[C@H]([C@H](O)[C@H](O)CO)O3)c2)(C(=O)O)C[C@@H]1O (stereo not given in full) (I: Ac-[X1]GSGSASGSG / II: Ac-[X1]GSGSASGSG / III: Ac-[X1]GSGSASGSG; linker I:C-II:C-III:C via X2)	446	–	–	–	–	–	–	–	–	–	–	–	–	–
CC1(C)CC[C@]2(C(=O)NCCCCc3cn(Cc4cc(Cn5cc(CCCCNC(=O)[C@]67CCC(C)(C)C[C@H]6C6=CC[C@@H]8[C@@]9(C)CC[C@H](O)C(C)(C)[C@@H]9CC[C@@]8(C)[C@]6(C)CC7)nn5)cc(Cn5cc(CCCCNC(=O)[C@]67CCC(C)(C)C[C@H]6C6=CC[C@@H]8[C@@]9(C)CC[C@H](O)C(C)(C)[C@@H]9CC[C@@]8(C)[C@]6(C)CC7)nn5)c4)nn3)CC[C@]3(C)C(=CC[C@@H]4[C@@]5(C)CC[C@H](O)C(C)(C)[C@@H]5CC[C@]43C)[C@@H]2C1	–	> 435	230	2630	>90	1870	> 80	> 100000	> 53.5	4580	> 21.8	>90	–	–
CC1(C)CC[C@]2(C(=O)NCCCc3cn(CC(CO)(Cn4cc(CCCNC(=O)[C@]56CCC(C)(C)C[C@H]5C5=CC[C@@H]7[C@@]8(C)CC[C@H](O)C(C)(C)[C@@H]8CC[C@@]7(C)[C@]5(C)CC6)nn4)Cn4cc(CCCNC(=O)[C@]56CCC(C)(C)C[C@H]5C5=CC[C@@H]7[C@@]8(C)CC[C@H](O)C(C)(C)[C@@H]8CC[C@@]7(C)[C@]5(C)CC6)nn4)nn3)CC[C@]3(C)C(=CC[C@@H]4[C@@]5(C)CC[C@H](O)C(C)(C)[C@@H]5CC[C@]43C)[C@@H]2C1	–	> 323	310	–	–	37600	> 80	> 100000	> 2.66	1710	> 58.5	–	Active	Active
CC1(C)CC[C@]2(C(=O)NCCCc3cn(Cc4cc(Cn5cc(CCCNC(=O)[C@]67CCC(C)(C)C[C@H]6C6=CC[C@@H]8[C@@]9(C)CC[C@H](O)C(C)(C)[C@@H]9CC[C@@]8(C)[C@]6(C)CC7)nn5)cc(Cn5cc(CCCNC(=O)[C@]67CCC(C)(C)C[C@H]6C6=CC[C@@H]8[C@@]9(C)CC[C@H](O)C(C)(C)[C@@H]9CC[C@@]8(C)[C@]6(C)CC7)nn5)c4)nn3)CC[C@]3(C)C(=CC[C@@H]4[C@@]5(C)CC[C@H](O)C(C)(C)[C@@H]5CC[C@]43C)[C@@H]2C1	–	> 263	380	–	–	28400	> 80	> 100000	> 3.53	2670	> 37.5	–	–	–
